# This is a sample that favours compounds with a hit; in the whole collection about 2.2% have one here.
# APJ antag: blocks the human apelin receptor APJ; inhibition, % at 20 µM; CHO-K1 APJ beta-arrestin complementation, luminescence; AID 2521; 330,000 tested, 0.32% active; P35414;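 active means inhibition above about 40% at 20 µM, limit read from the data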;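 further: cells challenged with 10 nM apelin-13 agonist together with compound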
# CXCR6 inh: CXCR6 (human) receptor inhibition | O00574 | CHO-K1 PathHunter CXCR6 beta-arrestin, luminescence | inhibition, % at 20 µM | 360,000 tested, 0.36% active; in the data active means inhibition above about 34%, passing the limit was not always enough;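 further: antagonist mode with CXCL16 agonist at 10 nM final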
# EBI2 block: antagonists of human EBI2 receptor; 360,000 tested, 0.81% active; AID 651636; inhibition, % at 5 µM; P32249; EBI2 beta-arrestin recruitment, luminescence, 7a,25-OHC stimulated; in the data active means inhibition above about 38%;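 further: enzyme fragment complementation signal reports receptor beta-arrestin coupling in cells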
# APJ agonist: APJ receptor agonism; AID 2520; 330,000 tested, 0.11% active; activation, % at 20 µM; CHO-K1 APJ PathHunter beta-arrestin, luminescence; 0% DMSO wells, 100% apelin;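 active means activation more than six SD over the plate average, tested at 20 µM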
#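 Test system – PathHunter CHO-K1 APJ (AGTRL-1) beta-arrestin reporter cells · Input – 1000 cells/well · Compound – single test compound dose, 20 µM final, 1% DMSO · Times – compound stimulation 90 min at 25 °C, detection 60 min · Technique – beta-gal luminescence · Read-out basis – APJ–arrestin association signal · Control set – negative DMSO alone, positive Apelin-13 at 10 nM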
# CCR6 antag: CCR6 (human) receptor antagonism; P51684; CHO-K1 CCR6 PathHunter beta-arrestin, luminescence, CCL20-stimulated; inhibition, % at 20 µM; 340,000 tested, 0.49% active; AID 493098;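 active means compounds whose inhibition of the agonist-driven luminescence signal at 20 µM reaches about 50%, limit read from the data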;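 further: cells stimulated with CCL20 at 14 nM final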
# Target sequence (P51684 whole entry, looked up): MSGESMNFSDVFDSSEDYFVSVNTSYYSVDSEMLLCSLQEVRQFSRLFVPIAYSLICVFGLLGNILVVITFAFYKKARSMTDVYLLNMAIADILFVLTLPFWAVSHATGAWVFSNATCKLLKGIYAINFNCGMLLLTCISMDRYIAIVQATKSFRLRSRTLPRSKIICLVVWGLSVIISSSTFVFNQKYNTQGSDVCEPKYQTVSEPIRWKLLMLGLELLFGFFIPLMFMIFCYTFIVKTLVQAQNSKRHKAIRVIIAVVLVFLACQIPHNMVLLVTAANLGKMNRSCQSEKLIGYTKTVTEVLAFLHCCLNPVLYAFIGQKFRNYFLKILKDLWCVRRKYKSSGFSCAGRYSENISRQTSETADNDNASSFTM
# m5-HT2A agonist: mouse HTR2A agonism via beta-arrestin recruitment; P35363; CHO-K1 mHTR2A beta-arrestin complementation, luminescence; percent of 30 µM serotonin response; activation, % at 7.6 µM; 360,000 tested, 0.66% active; AID 624169;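 active means activation above a run cutoff, the mean activation of all tested compounds plus 3 SD, cut at about 14% in these data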
# EBI2 antag conf: confirmation of human EBI2 receptor antagonists; 2,400 tested, 29% active; shares compounds with EBI2 block; EBI2 beta-arrestin luminescence, 7a,25-OHC antagonism; inhibition, % at 5 µM;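 active means inhibition of at least 50%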
# EBI2 agonist: EBI2 agonism counter-screen | EBI2-expressing cells, agonist mode, luminescence, 60 min; 0% vehicle, 100% 7α,25-dihydroxycholesterol control | AID 652000 | shares compounds with EBI2 block | activation, % at 5 µM | 2,400 tested, under 10 active;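 active means activation of at least 50%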
# bGal cs: counter-screen for EBI2 antagonists: E. coli beta-galactosidase inhibition; inhibition, % at 5 µM; shares compounds with EBI2 block; purified beta-galactosidase, luminescent Galacton Star, 15 min; 2,400 tested, 1% active;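 active means replicate-average signal at least 3 plate SD below neutral wells, shown as high inhibition, flagging enzyme-inhibiting false positives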;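 further: higher means stronger loss of beta-gal luminescence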
# Numbers stand for hits; i = inactive; nt = no result shown.
SMILES,APJ antag,CXCR6 inh,EBI2 block,APJ agonist,CCR6 antag,m5-HT2A agonist,EBI2 antag conf,EBI2 agonist,bGal cs
N#Cc1nc(Cc2cccc3ccccc23)oc1NCc1ccc(F)cc1,i,i,45,i,i,i,i,i,i
CCOC(=O)[C@H](C)N1[C@H](C)[C@H](c2ccccc2)Oc2ccc(Cl)cc2S1(=O)=O,nt,i,46,nt,i,i,i,i,i
COc1ccc(N2CCN(C(=O)c3cc(=O)c4cc(C)cc(C)c4o3)CC2)cc1,i,i,80,i,i,i,84,i,i
CCOC(=O)[C@]12CCC=C1N(CCC1=CCCCC1)C(=O)[C@H](CC(=O)N1CCCCC1)C2,nt,i,i,nt,nt,i,nt,nt,nt
CCOc1ccc2nc(COC(=O)c3ccncc3)c(C(=O)c3ccccc3)[n+]([O-])c2c1,i,i,45,i,i,i,i,i,i
O=C1N=C(N2CCCCC2)S/C1=C\c1ccncc1,i,i,i,i,i,i,nt,nt,nt
CC1(c2nnc(-c3ccc(Cl)cc3)o2)CC(c2ccncc2)=NO1 (stereo not given),i,i,i,i,i,i,nt,nt,nt
COCc1cc(=O)[nH]c(Nc2nc3ccccc3o2)n1,i,i,i,i,i,i,nt,nt,nt
COc1ccc(C(C)=O)cc1CSc1nc2ccccc2c(=O)n1-c1ccccc1C,i,i,44.3,i,i,i,i,i,i
Cc1ccc(S(=O)(=O)N2CCCN(Cc3nc4ccccc4c(=O)[nH]3)CC2)cc1,i,i,i,i,i,i,nt,nt,nt
O=C(O)c1cccc(Nc2ccc3nonc3c2[N+](=O)[O-])c1,i,i,i,i,i,i,nt,nt,nt
COc1cc2ccccc2cc1C(=O)N1CCN(C(C)=O)CC1,i,i,66,i,i,i,52,i,i
Cc1ccc(S(=O)(=O)N2C[C@H]3C(=O)C[C@@H](c4cccs4)N(S(=O)(=O)c4ccc(C)cc4)[C@H]3C[C@H]2c2ccccc2)cc1,nt,i,i,nt,nt,i,nt,nt,nt
CN(C)c1ccc(C(=O)c2ccc(O)cc2O)cc1,i,i,i,i,i,i,nt,nt,nt
COc1ccc(CC(=O)Nc2ccc(S(=O)(=O)Nc3cc(C)nc(C)n3)cc2)cc1OC,nt,i,i,nt,nt,i,nt,nt,nt
CCOC(=O)c1cnc2ccc(OC)cc2c1Nc1ccc(N2CCN(C)CC2)cc1,i,i,41,i,i,i,53,i,i
O=C(NCc1ccc(Cl)cc1)C1CCC(CNc2c(N3CCCC3)c(=O)c2=O)CC1 (stereo not given),i,i,i,i,i,i,nt,nt,nt
CCCCOC(=O)C(C#N)c1nc2ccccc2nc1N1CCN(Cc2ccc3c(c2)OCO3)CC1 (stereo not given),i,i,46,i,i,i,i,i,i
O=C(COc1ccccc1F)N1CCN(S(=O)(=O)/C=C/c2ccccc2)CC1,i,i,55,i,i,i,i,i,i
COc1ccc(N=Nc2nc(-c3ccccc3)c(-c3ccccc3)[nH]2)cc1,i,i,i,i,i,i,nt,nt,nt
Cc1ccc(OCCCC(=O)N2CCN(S(=O)(=O)c3cccc(F)c3)CC2)cc1,i,i,53,i,i,i,i,i,i
COC(=O)Cc1ccc(NC(=O)c2ccc3c(c2)C(=O)N(Cc2ccco2)C3=O)cc1,i,i,52,i,i,i,i,i,i
O=C(Nc1ccccc1F)N1CCCC1c1cccnc1 (stereo not given),i,i,i,i,i,i,nt,nt,nt
O=C(O)CNS(=O)(=O)c1ccc2c3c(cccc13)C(=O)N2,i,i,i,i,i,i,nt,nt,nt
CCCOc1ccc(/C=C/C(=O)N2CCOCC2)cc1,i,i,i,i,i,i,nt,nt,nt
COC(=O)c1c(NC(=O)CN2C(=O)c3ccccc3C2=O)sc(Cc2ccc3c(c2)OCO3)c1C,i,i,63,i,i,i,i,i,i
